The source of these data is PubChem BioAssay AID492976 (The Scripps Research Institute Molecular Screening Center, 2010).

Calls of active or inactive are those of the source.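 Rule for the calls: active = inhibition of 35% or more of the parasite aminopeptidase activity in malaria cell lysate; inactive = inhibition below 35%.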

The target of the assay is Aminopeptidase N (Plasmodium falciparum (isolate 3D7)) (UniProt O96935). Briefly: M1 aminopeptidase activity inhibition, P. falciparum lysate – cell lysate, fluorescence, malaria cell lysate, powder samples, late-stage follow-up (AID 492976). The following applies: H-Arg-NHMec fluorogenic substrate, at 5 µM, active compounds read high. A digest of the protocol:
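Test system: P. falciparum cell lysate. Measured by: kinetic NHMec fluorescence, ex 370 nm, em 460 nm, 60-s intervals. Benchmarks: no-compound wells and no-lysate wells. Buffer or medium: Tris-HCl, pH 7.5. Times: 10 min preincubation, 30 min reading. Also added: fluorogenic substrate H-Arg-NHMec at 50 µM final. Dosing: single compound dose of 5 µM.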

Aminopeptidase N (Plasmodium falciparum (isolate 3D7)), sequence (O96935 whole entry, looked up): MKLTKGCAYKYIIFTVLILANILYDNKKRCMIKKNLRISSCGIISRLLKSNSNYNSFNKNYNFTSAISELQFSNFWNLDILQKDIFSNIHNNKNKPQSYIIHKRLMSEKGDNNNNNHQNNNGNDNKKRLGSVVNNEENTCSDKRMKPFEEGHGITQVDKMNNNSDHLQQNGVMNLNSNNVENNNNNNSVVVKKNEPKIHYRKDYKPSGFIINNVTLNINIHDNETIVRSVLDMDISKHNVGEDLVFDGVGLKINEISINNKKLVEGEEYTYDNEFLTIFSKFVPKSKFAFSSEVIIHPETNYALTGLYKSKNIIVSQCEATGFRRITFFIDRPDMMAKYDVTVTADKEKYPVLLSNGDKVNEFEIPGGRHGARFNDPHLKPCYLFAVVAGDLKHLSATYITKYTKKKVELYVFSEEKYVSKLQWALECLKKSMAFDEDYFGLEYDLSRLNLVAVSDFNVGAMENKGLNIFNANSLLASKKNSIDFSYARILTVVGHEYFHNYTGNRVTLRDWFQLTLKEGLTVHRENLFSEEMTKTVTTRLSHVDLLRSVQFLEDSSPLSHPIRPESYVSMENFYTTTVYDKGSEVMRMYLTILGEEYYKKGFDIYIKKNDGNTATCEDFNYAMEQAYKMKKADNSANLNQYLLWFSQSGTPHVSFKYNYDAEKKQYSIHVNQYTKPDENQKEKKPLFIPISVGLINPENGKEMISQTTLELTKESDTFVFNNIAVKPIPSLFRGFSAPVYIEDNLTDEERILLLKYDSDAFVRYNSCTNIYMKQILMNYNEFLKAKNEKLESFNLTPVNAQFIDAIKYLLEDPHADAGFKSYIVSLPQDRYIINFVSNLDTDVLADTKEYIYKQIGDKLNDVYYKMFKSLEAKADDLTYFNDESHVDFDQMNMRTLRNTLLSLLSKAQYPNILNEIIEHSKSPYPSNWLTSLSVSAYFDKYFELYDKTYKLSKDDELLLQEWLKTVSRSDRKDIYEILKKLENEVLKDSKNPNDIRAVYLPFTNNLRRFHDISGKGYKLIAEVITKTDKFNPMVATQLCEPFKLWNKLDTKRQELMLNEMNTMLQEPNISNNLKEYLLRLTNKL

For `COc1ccccc1-c1nc2ccccc2c(=O)n1NC(=O)c1cccs1`, the inhibition was 0% (inactive). With `O=C1N=c2ccccc2=C1c1sc(=S)n(NC(=O)c2cccc(O)c2)c1O`, the inhibition is 17% (inactive). As to `O=C1/C(=C/c2cccs2)SC(=S)N1NS(=O)(=O)c1ccccc1`, the inhibition was 0% (inactive). Next, `O=C(O)CCC(=O)N1N=C(c2c(-c3ccccc3)c3cc(Cl)ccc3[nH]c2=O)CC1c1cccs1` (stereo not drawn): 3% (inactive); `O=C1N=c2ccccc2=C1c1sc(=S)n(NC(=O)c2ccccc2)c1O`: 0% (inactive). Under `COc1ccc(OC)c(/C=C2\SC(=S)N(C(C(=O)O)c3ccccc3)C2=O)c1` (stereo not drawn) stands 0% (inactive); under `CC(=O)N1N=C(c2c(O)n(C)c(=O)n(C)c2=O)CC1c1ccccc1` (stereo not drawn), 0% (inactive).

Regarding `O=C(NCc1cccc(F)c1)C1CCN(S(=O)(=O)Cc2ccccc2)CC1`, the inhibition is 35%. Under `O=C(O)CCC(=O)N1N=C(c2c(-c3ccccc3)c3cc(Cl)ccc3[nH]c2=O)CC1c1ccco1` (stereo not drawn) stands 2% (inactive). Under `O=C(Nn1c(C2CCC2)nc2ccccc2c1=O)c1cccs1` stands 0% (inactive); under `COc1ccc(C2CC(c3c(-c4ccccc4)c4cc(Cl)ccc4[nH]c3=O)=NN2C(=O)CCC(=O)O)cc1` (stereo not drawn), 0% (inactive); under `O=C(NCCC1=CCCCC1)C1CCN(S(=O)(=O)c2ccc(Br)s2)CC1`, 13% (inactive). As to `O=C(NCc1ccco1)C1CCCN(S(=O)(=O)c2cccc3nonc23)C1` (stereo not drawn), the inhibition was 0% (inactive).
